H9c2 TAG inh: triacylglycerol accumulation inhibition. H9c2 cells, Nile Red lipid (TAG) fluorescence; cells loaded with 200 µM oleic acid. inhibition, % at 12.5 µM. 230,000 compounds, 0.66% hits;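 active = pattern-corrected inhibition of lipid staining of at least 50% with the nuclear-stain viability signal not falling by more than 50%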
Efflux pump inh: inhibitors of Candida antifungal efflux pumps expressed in yeast | 330,000 compounds, 0.44% hits | inhibition, % at 10 µM | AID 485275 | S. cerevisiae Candida pump triplex, Nile Red efflux;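 active = plate passing quality check with inhibition over a set limit, or well fluorescence over plate mean plus 4 SD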;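 also: Nile Red retained in pooled yeast measured as flow cytometry median fluorescence; higher means more Nile Red kept so more efflux inhibition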
MC4R ag barr: activates human MC4R beta-arrestin recruitment | activation, % at 8.9 µM | 360,000 compounds, 0.98% hits | AID 540308 | P32245 | U2OS MC4R beta-arrestin complementation, luminescence; percent of melanotan II response, DMSO zero;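 active = activation above a per-plate cutoff, the mean activation of sample wells on that plate plus 3 SD, cut at about 8% in these data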
Target sequence (P32245 whole entry, looked up): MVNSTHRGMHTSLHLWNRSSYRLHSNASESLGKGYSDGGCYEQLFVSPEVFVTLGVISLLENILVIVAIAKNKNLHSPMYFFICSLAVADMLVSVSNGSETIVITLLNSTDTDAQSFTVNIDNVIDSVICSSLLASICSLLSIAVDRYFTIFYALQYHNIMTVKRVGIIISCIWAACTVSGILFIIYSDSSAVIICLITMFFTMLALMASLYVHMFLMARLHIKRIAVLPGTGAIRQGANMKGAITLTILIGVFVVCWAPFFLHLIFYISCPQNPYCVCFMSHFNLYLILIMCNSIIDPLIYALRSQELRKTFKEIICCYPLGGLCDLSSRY
Calb FLC: affects C. albicans growth with fluconazole; AID 1979; 300,000 compounds, 0.57% hits; growth inhibition, % (test concentration not listed); C. albicans CaCi-2 + fluconazole, Alamar Blue growth, 48 h;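 active = growth inhibition above about 58% in most replicates, limit read from the data, passing the limit was not always enough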;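 also: all wells also contain fluconazole at 8 µg/ml as a sub-toxic cotreatment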
MC4R antagonist: blocks human MC4R cAMP signaling; 360,000 compounds, 0.48% hits; MC4R-expressing cells, MTII-stimulated cAMP, LANCE TR-FRET; P32245; inhibition, % at 6.5 µM;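 active = inhibition above its plate's cutoff, the mean of tested wells on that plate plus 3 SD, cut at about 29% in these data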
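material = U2OS cells stably expressing human melanocortin 4 receptor (MC4R) | also added = Melanotan II challenge | dosing = single nominal compound dose of 6.5 µM | detection = TR-FRET with Eu-cAMP and labeled anti-cAMP, 671 nm | replication = singlicate | timing = compound 30 min, challenge 1 h, detection 1 h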
GalR3 antagonist: blocks the human galanin receptor 3; HEK293 GalR3-CNG cAMP membrane potential fluorescence; galR3 body fused to GalR1 C-terminus; O60755; 360,000 compounds, 0.44% hits; inhibition, % at 3 µM;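 active = inhibition above the screen-wide average plus 3 SD, cut at about 13% in these data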;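 also: forskolin and galanin both at EC90 stimulate the cells; cAMP rise reported by CNG channel membrane potential dye signal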
Target sequence (O60755 1-299 limits assumed): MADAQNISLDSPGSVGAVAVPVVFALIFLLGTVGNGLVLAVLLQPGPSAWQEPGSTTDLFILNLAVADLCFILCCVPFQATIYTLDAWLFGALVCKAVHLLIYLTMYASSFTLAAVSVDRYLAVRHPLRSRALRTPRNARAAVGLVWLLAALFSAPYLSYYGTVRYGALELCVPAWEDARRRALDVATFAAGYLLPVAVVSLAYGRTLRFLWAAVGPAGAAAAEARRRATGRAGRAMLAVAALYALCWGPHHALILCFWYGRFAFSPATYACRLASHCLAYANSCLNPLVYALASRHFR
MC4R barr conf: human MC4R beta-arrestin agonism confirmation; shares compounds with MC4R ag barr; U2OS MC4R beta-arrestin recruitment, luminescence; scaled DMSO 0%, Melanotan II 100%; activation, % at 8.9 µM; 2,400 compounds, 31% hits;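 active = mean activation across replicates above the hit cutoff set in the earlier primary screen, cut at about 8% in these data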
MOR DOR agonist: counter-screen for MC4R agonists: agonists of mu-delta opioid heterodimer. 2,400 compounds, 5.8% hits. U2OS PathHunter beta-arrestin, beta-gal luminescence; percent of deltorphin B response, DMSO zero. AID 602194. shares compounds with MC4R ag barr. activation, % at 9.2 µM;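 active = mean activation across replicates exceeds the hit threshold derived in the earlier primary screen, cut at about 18% in these data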
Hits are given with their value; - = inactive; ? = inconclusive; . = not tested or not shown; ! = a repeat was not active. Shown are actives, neighbours in structure and some others; about 2.9% of the full set was active somewhere.

SMILES	H9c2 TAG inh	Efflux pump inh	MC4R ag barr	Calb FLC	MC4R antagonist	GalR3 antagonist	MC4R barr conf	MOR DOR agonist
Cc1cccc(C(=O)N2CCC(=O)N([C@H](COCc3cccc(C(F)(F)F)c3)Cc3ccccc3)CC2)c1	.	.	.	.	.	-	.	.
C#CCCCCCCCCC(=O)NCCCC	-	-	-	-	-	-	.	.
Cc1cccc(S(=O)(=O)NC(=O)C2(C)CCN2C(=O)c2c(C)noc2C)c1 (stereo not given)	-	.	-	.	-	-	.	.
NC(Cc1ccc(C(F)(F)F)cc1)c1csc(Nc2cc(NCc3ccco3)ncn2)n1 (stereo not given)	-	.	12	.	-	-	43	26
C=CCn1c(O)c(C2=c3ccccc3=NC2=O)s/c1=N/c1nccs1	-	-	10	-	-	-	-	-
COc1cc2nc(Nc3ccc(C)c(Cl)c3)nc(N)c2cc1OC	.	-	11	-	-	-	18	-
O=C(O)CC1c2ccccc2CCN1S(=O)(=O)c1ccccc1 (stereo not given)	-	-	-	-	-	-	.	.
CCOC(=O)c1nn(-c2cccc(OC)c2)c2nc(CC)c(C#N)c(=O)n12	.	-	11	?	-	-	-	-
COc1ccc(-c2cc(C(=O)Nc3cc(C)on3)no2)cc1	-	-	.	-	.	-	.	.
CCOC(=O)c1oc2ccc(S(=O)(=O)N3CCC(C)CC3)cc2c1C	.	-	13	-	-	.	-	-
Cc1ccccc1OCc1nc(-c2ccc(NC(=O)c3cccs3)cc2)no1	-	-	16	-	-	-	-	-
C/C(=N/NC(=O)c1cccs1)c1ccc(NC(=O)COc2ccc(Cl)cc2)cc1	-	-	12	-	-	-	13	-
O=C(C1CCCCC1)N1C[C@@H](O)[C@H](n2cc(-c3ccc(F)cc3)nn2)C[C@@H]1c1ccc(Cl)cc1	-	.	-	.	-	-	.	.
CCCNC(=O)C(Cc1ccc(Cl)cc1)NC(=O)c1ccc(-c2ccccc2)cc1 (stereo not given)	-	-	14	.	-	-	-	-
CCCCNC(=O)C(NC(=O)c1ccc(=O)[nH]c1)C(=O)c1ccccc1 (stereo not given)	.	.	.	.	.	-	.	.
CCC(CC)C1C(C#N)=C(N)Oc2n[nH]c(C)c21 (stereo not given)	.	-	-	-	-	-	.	.
Cn1c(=O)c2cc(NC(=O)OCCF)ccc2n1Cc1cccc(C(F)(F)F)c1	-	.	-	.	-	-	.	.
Nc1nonc1-n1nnc(C(=O)N/N=C/c2ccncc2)c1CSc1ccccc1	.	-	-	-	-	-	.	.
CC(=O)NCC1COc2ccccc2O1 (stereo not given)	-	-	-	-	-	-	.	.
O=C(Nc1ccc(Cl)cc1)OCc1cc(-c2ccccc2Cl)on1	-	-	11	-	-	-	8.6	-
COCC(C)NC(=O)C1c2ccccc2Oc2ccccc21 (stereo not given)	.	-	-	-	-	-	.	.
COc1ccc(C(=O)c2coc3c2C(=O)C(=O)c2ccccc2-3)cc1	-	-	17	-	-	-	-	-
CCO[C@H]1C[C@@H](c2ccc(CC)cc2)N(S(=O)(=O)c2ccc(C)cc2)C2CC(c3ccc(CC)cc3)N(S(=O)(=O)c3ccc(C)cc3)CC21 (stereo not given in full)	.	.	.	.	.	-	.	.
CCOC(=O)c1cn(-c2ccc(F)c(F)c2F)c2c(F)c(F)c(F)cc2c1=O	-	-	-	-	-	-	.	.
CCNC(=O)C1(C)CCCN(Cc2ccccc2-c2ccccc2)C1 (stereo not given)	-	.	-	.	-	-	.	.
SMILES	H9c2 TAG inh	Efflux pump inh	MC4R ag barr	Calb FLC	MC4R antagonist	GalR3 antagonist	MC4R barr conf	MOR DOR agonist
Cc1sc(NC(=O)Cn2c(=O)oc3ccccc32)nc1-c1ccc(Cl)cc1	.	-	13	-	-	-	-	-
CC(C)Oc1ccc(/C=C/C(=O)NCC2COc3ccccc3O2)cc1 (stereo not given)	-	-	10.3	-	-	-	-	-
Cc1ccc(NC(=O)CCC(=O)OCC(=O)c2ccc(Oc3ccc([N+](=O)[O-])cc3)cc2)cc1	-	-	26	?	-	-	-	-
COC(=O)[C@H](CC(C)C)NS(=O)(=O)c1ccc(F)cc1Br	-	.	-	.	-	-	.	.
COc1ccc(NC(=O)c2cc(-c3ccccn3)nc3c(C)cc(C)cc23)c(C)c1	-	-	12	-	-	-	-	-
OC1CN=C2CCCc3c2n(c2ccc(Cl)cc32)C1 (stereo not given)	-	-	-	-	-	-	.	.
CC1CCC(C(C)C)C(OC(=O)COC(=O)c2cccn2C)C1 (stereo not given)	-	-	-	-	-	-	.	.
O=C(N/N=C/C(Br)=C\c1ccccc1)c1n[nH]c2c1CCC2	.	-	-	-	-	-	.	.
CCn1c(COc2ccc3c(c2)OCO3)nnc1SCC(=O)c1ccc(Cl)cc1	-	-	9.9	-	-	-	-	-
Cc1nnn(-c2nonc2N)c1C(=O)N/N=C/c1ccccc1O	.	-	10.2	-	-	-	-	-
COc1ccc(-c2ccc(C(=O)Nc3cc(OC)c(OC)c(OC)c3)c3occc23)c(C)c1	-	.	-	.	-	-	.	.
CC(=O)Nc1ccc(S(=O)(=O)Nc2cc(C)c(-n3nc4ccccc4n3)cc2O)cc1	.	-	11	-	-	-	-	-
Cc1cccc(Nc2nc(N)nc(CCl)n2)c1C	80	-	25	-	-	-	23	37
COC(=O)C1=C(C)N(Cc2ccccc2C(F)(F)F)C(=NCc2ccc(OC)cc2)NC1CCc1ccccc1 (stereo not given)	.	.	.	.	.	-	.	.
CC1(C)CC(=O)C=C(c2n[nH]nc2C2=CCCCC2)C1	-	.	-	.	-	-	.	.
Cn1nc(C(=O)NCC(=O)Nc2ccc(F)c(F)c2F)c2ccccc2c1=O	-	-	-	.	-	-	.	.
Cc1ccc(-n2nnc3c(SCC(=O)NCc4ccco4)ncnc32)cc1	-	-	13.5	-	-	-	-	-
Cc1ccc(NC(=O)c2ccc(N/N=C/c3cccc(O)c3)c([N+](=O)[O-])c2)cc1	60	-	9.9	-	-	-	-	-
O=C(COC(=O)c1sc2ccccc2c1Cl)Nc1ncc(Cl)cc1Cl	-	-	27	-	-	-	-	-
Cc1noc(C)c1S(=O)(=O)N(C)C[C@H]1OCc2cnnn2CCCC(=O)N([C@H](C)CO)C[C@H]1C	-	.	-	.	-	-	.	.
COc1ccccc1Nc1nc(N)nc(CCl)n1	-	-	-	-	-	-	.	.
CC(C)(C)c1cc(C(=O)Nc2ccc(F)cc2)n(Cc2ccc(F)cc2)n1	-	-	9.6	-	-	-	-	-
CCc1ccc(OCc2nnc(SCC(=O)N3CCN(c4ccccc4)CC3)o2)cc1	-	-	17	-	-	-	-	20
